Experiment [1] deals with T1, Y731F-α2 (Escherichia coli, UniProt P00452, Y731F).
T1 sequence (P00452 1-761 Y731F): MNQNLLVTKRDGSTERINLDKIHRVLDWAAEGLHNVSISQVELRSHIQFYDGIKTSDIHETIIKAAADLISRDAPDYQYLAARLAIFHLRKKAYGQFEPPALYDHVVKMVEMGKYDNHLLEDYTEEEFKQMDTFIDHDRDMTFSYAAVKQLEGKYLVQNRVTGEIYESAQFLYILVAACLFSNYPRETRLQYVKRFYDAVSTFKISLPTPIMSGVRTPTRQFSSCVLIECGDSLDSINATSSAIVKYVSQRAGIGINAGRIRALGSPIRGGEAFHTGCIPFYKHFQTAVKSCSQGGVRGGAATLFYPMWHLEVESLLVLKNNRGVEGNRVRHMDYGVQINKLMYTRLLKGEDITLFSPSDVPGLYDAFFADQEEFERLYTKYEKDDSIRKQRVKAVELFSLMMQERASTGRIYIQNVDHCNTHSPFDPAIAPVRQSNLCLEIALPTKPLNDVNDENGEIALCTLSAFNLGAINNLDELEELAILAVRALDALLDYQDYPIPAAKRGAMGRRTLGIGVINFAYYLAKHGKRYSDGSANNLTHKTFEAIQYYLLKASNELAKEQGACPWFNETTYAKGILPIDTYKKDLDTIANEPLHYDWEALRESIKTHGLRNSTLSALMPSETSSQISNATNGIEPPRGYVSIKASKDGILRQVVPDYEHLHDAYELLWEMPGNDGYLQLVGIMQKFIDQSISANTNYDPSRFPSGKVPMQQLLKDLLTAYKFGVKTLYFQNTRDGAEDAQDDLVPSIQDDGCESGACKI
Briefly: Flash-quench transient absorption: •F3Y radical in presence of Y731F-α2. The experiment is classed as biochemical.

A further experiment has as its target T2, C439S-α2 (Escherichia coli, UniProt P00452, C439S).
T2 sequence (P00452 1-761 C439S): T1 sequence (P00452 1-761 Y731F) with C439S, F731Y
Briefly: Flash-quench transient absorption: •F3Y radical in presence of C439S-α2. The experiment is classed as biochemical.

Experiment [2] has as its target T1, Y731F-α2. Briefly: [Re^I]* emission lifetime of peptide bound to Y731F-α2. The experiment is classed as binding. As to conditions: 10 μM peptide, 20 μM α2, pH 8.3. In short, it runs like this:
(§1)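 Time-resolved [Re] emission, monitored at 610 nm. Samples held 10 μM Re-labelled test peptide, 200 μM Ru(NH3)6Cl3, 1 mM CDP and 3 mM ATP in 50 mM sodium borate, pH 8.3, 15 mM MgSO4, 5% glycerol. For the bound state, 20 μM His6-tagged E. coli α2 mutant was added. Samples were equilibrated 3 min at 23 °C and measured while flowing. Lifetimes came from weighted least-squares fits of averaged traces.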

Another experiment addresses T3, wt-α2 (Escherichia coli, UniProt P00452).
T3 sequence (P00452 1-761): T1 sequence (P00452 1-761 Y731F) with F731Y
Kind of experiment: Flash-quench transient absorption: •F3Y radical in presence of wt-α2. The experiment is classed as biochemical.

Experiment [3] can be described thus: [Re^I]* emission lifetime of peptide in solution. The format is physicochemical. In short, it runs like this:
as §1

The test system of the next experiment is α2 mutants. Briefly: Charge-separated state lifetime in presence of α2 proteins. Particulars: each of the protein mutants, in words. The format is physicochemical, Escherichia coli.
Where [4] appears, read: C439S-α2, average across three wavelengths (395, 410, 425 nm).

Residue numbers refer to the chain shown, from its start. Numbered stars: 1 amine (or outer) side, 2 acyl side, 3 side chain; on linkers, the order of the positions; unused ones are H or OH. Square brackets hold non-standard residues; d marks the D form. Peptide text beside a SMILES is read from it. * marks the point of attachment. Isonicotinoyl(2-(4-Me-2-Py)) = Cc1ccnc(-c2cc(C(=O)*)ccn2)c1; X1 = O=C([C@H](Cc1c(F)cc(O)c(F)c1F)N[*:1])[*:2]

In the case of `CC[C@H](C)[C@H](NC(=O)[C@H](CCC(N)=O)NC(=O)CNC(=O)[C@@H](NC(=O)[C@H](CC(C)C)NC(=O)[C@H](Cc1c(F)cc(O)c(F)c1F)NC(=O)c1ccnc(-c2cc(C)ccn2)c1)C(C)C)C(=O)N[C@@H](CC(=O)O)C(=O)N[C@@H](CO)C(=O)N[C@@H](CCC(=O)O)C(=O)N[C@H](C(=O)N[C@@H](CC(=O)O)C(=O)N[C@H](C(=O)N[C@@H](CC(=O)O)C(=O)N[C@@H](CC(=O)O)C(=O)N[C@@H](CC(C)C)C(=O)N[C@@H](CO)C(=O)N[C@@H](CC(N)=O)C(=O)N[C@@H](Cc1ccccc1)C(=O)N[C@@H](CCC(N)=O)C(=O)N[C@@H](CC(C)C)C(=O)O)[C@@H](C)O)C(C)C` [[Re]–F3Y–βC19] ({Isonicotinoyl(2-(4-Me-2-Py))}-[X1]LVGQIDSEVDTDDLSNFQL-OH; N-terminus and C-terminus assumed), the “radical lifetime change / radical injection (in words)” value at Y731F-α2 [1] (Y731F-α2) is on record as “cannot competently inject the radical into α2”; at Y731F-α2 [1] (Y731F-α2, listed as [Re]–•F3Y–βC19) it was “no significant change in radical lifetime”. For the same compound, the “•F3Y lifetime τ410” value at Y731F-α2 [1] (Y731F-α2, 410 nm, monoexponential, 50 μM peptide, 100 μM α2, pH 8.3) was determined as 14.2 ± 0.2 μs. In addition, the “•F3Y lifetime τ425” value on Y731F-α2 [1] (Y731F-α2, 425 nm, monoexponential, 50 μM peptide, 100 μM α2, pH 8.3) worked out at 16.5 ± 0.4 μs. For the same compound, the “portion of peptide N-terminus in the "on" conformer” value at Y731F-α2 [1] (Y731F-α2, from amplitude of the •F3Y lifetime) is listed as 20–30%. The “•F3Y radical decay profile (in words)” value at C439S-α2 (C439S-α2) and on wt-α2 (wt-α2) was “biexponential decay owing to the contribution of a significantly shorter lifetime component” each time. The “•F3Y radical decay: small amplitude component ("on" state)” value at C439S-α2 (C439S-α2) is on record as 20%. Further, the “amplitude of long phase” value at C439S-α2 (C439S-α2, 395 nm) is recorded as 81%. In addition, the “amplitude of short phase” value on C439S-α2 (C439S-α2, 395 nm) is listed as 19%. In addition, the “•F3Y lifetime, short phase” value at C439S-α2 (C439S-α2, 395 nm, biexponential) was 2.2 ± 1 μs; at wt-α2 (wt-α2, averaged across wavelengths), 3.0 ± 1.4 μs. In addition, the “•F3Y lifetime, long phase” value is reported as 17.3 ± 0.9 μs on C439S-α2 (C439S-α2, 395 nm, biexponential, 50 μM peptide, 100 μM C439S-α2, 1 mM Ru(NH3)6Cl3, 1 mM CDP, 3 mM ATP, borate pH 8.3) and 15.4 ± 0.5 μs at wt-α2 (wt-α2, averaged across wavelengths, 50 μM peptide, 100 μM α2, 1 mM Ru(NH3)6Cl3, 1 mM CDP, 3 mM ATP, borate pH 8.3). Further, on C439S-α2 (setting [4]), the “•F3Y lifetime, "off" state” value was determined as 16.9 ± 0.7 μs. For the same compound, the “•F3Y lifetime, "on" state” value at C439S-α2 (setting [4]) is 2.5 ± 1.0 μs. The “[Re^I]* emission lifetime, "on" state” value at Y731F-α2 [2] worked out at 29 ns. Further, the injection rate result on wt-α2 (wt-α2, Eq. 1: kox = 1/τon − 1/τoff) was “(3 ± 2) × 10^5 s^−1”. Besides, in experiment [3] (pH 8.3, 22 ns component), the “[Re^I]* emission decay, contribution of short component” value is on record as 81%. Besides, the “[Re^I]* emission decay, contribution of long component” value in experiment [3] (pH 8.3, 58 ns component) worked out at 19%. The “[Re^I]* emission lifetime, long component” value in experiment [3] (pH 8.3, biphasic, [Re^I]* unchanged by proximal F3Y) worked out at 58 ns. The “[Re^I]* emission lifetime, short component” value in experiment [3] (pH 8.3, biphasic, quenching by deprotonated F3Y−) is recorded as 22 ns. The “charge-separated state lifetime vs protein mutant” value in the experiment on α2 mutants was “Identical lifetimes”.

For the origin of these results see publication PMC3268775 (Journal of the American Chemical Society, 2012).
